Results on 18 compounds are retold here after ChEMBL document CHEMBL1131024, “N-Arylalkyl pseudopeptide inhibitors of farnesyltransferase” (J Med Chem, 1998).

Assay [1] deals with Protein farnesyltransferase (Homo sapiens, UniProt P49354+P49356). The assay is described as follows: Inhibition of [3H]FPP incorporation into recombinant human Ha-Ras by Farnesyltransferase. Type of assay: protein-complex assay. In short, it runs like this: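 FTase, either purified from bovine brain or homogeneous human recombinant, transferred [³H]FPP onto recombinant Ha-Ras. Total protein was acid-precipitated and protein-bound FPP was counted by scintillation. IC50 is the concentration inhibiting 50% of [³H]FPP incorporation.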

Assay [2] has as its target Geranylgeranyl transferase type I (Bos taurus, UniProt P29702+Q5EAD5). The assay is described as follows: Inhibition of bovine Geranylgeranyl transferase type I. Type of assay: protein-complex assay.
For assay [3], the system named is NIH3T3. The assay is described as follows: Highest nontoxic concentration in NIH3T3 cells by MTT staining. It counts as functional, Mus musculus. In short, it runs like this: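 NIH 3T3 cells were exposed to compound for 48 h, and viability was read by MTT staining. The endpoint is the highest concentration the cells tolerated.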
Assay [4] concerns the target Protein farnesyltransferase (Mus musculus, UniProt Q61239+Q8K2I1). The assay is described as follows: Inhibition of post-translational processing of v-Ras protein in NIH3T3 cells. Type of assay: functional, cell-based. In short, it runs like this:
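v-ras-transformed NIH 3T3 cells were incubated 24 h with compound or solvent control and labeled with [³⁵S]methionine over the final 20 h. Processed (farnesylated) Ras was resolved by SDS-PAGE. Lovastatin at 15 µM served as positive control.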

Assay [5] concerns the target T1, Protein farnesyltransferase (Bos taurus, UniProt P29702+P49355). The assay is described as follows: Inhibition of bovine brain Farnesyltransferase at 10 pM. To be noted: in the assay text read “at approximately 1 nM” for “at 10 pM”.
Assay [6] relates to Rat1. The assay can be described thus: Inhibition of colony formation in Rat 1-v-ras-transformed cells in soft agar. Type of assay: functional. In short, it runs like this:
(§1)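 Rat1 cells transformed by v-ras or v-raf were grown in soft agar for about 2 weeks, fed twice weekly. MIC is the minimum concentration reducing colony size and number relative to vehicle-treated controls.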

Assay [7] deals with Rat1. The assay is described as follows: Inhibition of colony formation in Rat 1-v-raf-transformed cells in soft agar. Type of assay: functional. A digest of the protocol:
as §1

Assay [8] deals with T1, Protein farnesyltransferase. The assay is described as follows: Inhibition of bovine brain Farnesyltransferase at 1 nM. In short, it runs like this:
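Bovine brain FTase at approximately 1 nM transferred [³H]FPP onto recombinant human Ha-Ras. Acid-precipitated protein-bound label was counted by scintillation. IC50 is the concentration giving 50% inhibition of incorporation.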

Converted amounts (≈) assume the structure as drawn. Bounds are passed on as bounds.

Consider `CC[C@@H](C)[C@@H](CN(CC(=O)N[C@@H](CCSC)C(=O)O)Cc1ccccc1)NCCCS`, for which the IC50 in assay [1] was 2.2 nM; in assay [2], 39000 nM.

In assay [3], `CCC(C)[C@@H](CN(CC(=O)N[C@@H](CCSC)C(=O)OC)Cc1ccccc1)NC[C@@H](N)CS` (stereo partly specified) yielded a CTE of 10 µM. The IC50 in assay [4] was 100 nM.

Consider `CC[C@@H](C)[C@@H](CN[C@@H](Cc1ccccc1)C(=O)N[C@@H](CCSC)C(=O)O)NC[C@@H](N)CS`, for which the figures for the IC50 in assay [1] and in assay [2] were 4.8 nM and 5750 nM, respectively.

On to `CCC[C@@H](C(=O)N[C@@H](CCO)C(=O)O)N(C)C[C@@H](NC[C@@H](N)CS)[C@H](C)CC`, for which the IC50 in assay [1] stood at 21 nM; in assay [2] it was 43000 nM.

Regarding `CC[C@@H](C)[C@@H](CN(CC(=O)N[C@@H](CCSC)C(=O)O)Cc1ccccc1)NC[C@@H](N)CS`, the IC50 in assay [1] is 1.2 nM; in assay [2] it was 450 nM.

Consider `CC[C@@H](C)[C@@H](CN(Cc1ccccc1)[C@@H](Cc1ccccc1)C(=O)N[C@@H](CCSC)C(=O)O)NC[C@@H](N)CS`, for which the IC50 in assay [1] is 1400 nM.

For `CC[C@@H](C)[C@@H](CN(C)[C@H](C(=O)N[C@@H](CCSC)C(=O)O)[C@@H](C)CC)NC[C@@H](N)CS`, the IC50 in assay [1] amounted to 25 nM; in assay [2] it was 4700 nM.

As to `CCC[C@H](NC[C@@H](NC[C@@H](N)CS)[C@H](C)CC)C(=O)N[C@@H](CCO)C(=O)O`, the IC50 in assay [5] came out at 27 nM; in assay [2], 10000 nM.

Take `CC[C@@H](C)[C@@H](C(=O)N[C@H]1CCOC1=O)N(C)C[C@@H](NC[C@@H](N)CS)[C@H](C)CC`: the CTE in assay [3] worked out at 500 µM. In assay [6], this compound returned an MIC of 500 µM (≈ 208 µg/mL). The compound further had an IC50 in assay [4] of 25000 nM.

On to `CC[C@@H](C)[C@@H](CN[C@H](C(=O)N[C@@H](CCSC)C(=O)O)[C@@H](C)CC)NC[C@@H](N)CS`, for which, in assay [1], the IC50 was determined as 30 nM.

`CC[C@@H](C)[C@@H](CN(C)CC(=O)N[C@@H](CCO)C(=O)O)NC[C@@H](N)CS`: the IC50 in assay [5] stood at 83 nM; in assay [2], 10000 nM.

Regarding `CC[C@@H](C)[C@@H](CN(C)[C@@H](Cc1ccccc1)C(=O)N[C@@H](CCSC)C(=O)O)NC[C@@H](N)CS`, in assay [1], the IC50 worked out at 42 nM.

As for `CC[C@@H](C)[C@@H](CN(CC(=O)N[C@@H](CCSC)C(=O)OC)Cc1cccc2ccccc12)NC[C@@H](N)CS`, the MIC in assay [7] is > 5 µM; in assay [6] it was 2.5 µM (≈ 1.37 µg/mL). The CTE in assay [3] came to 5 µM. This compound had an IC50 in assay [4] of 500 nM.

Take `CC[C@@H](C)[C@@H](CN(CC(=O)N[C@@H](CCO)C(=O)O)Cc1cccc2ccccc12)NC[C@@H](N)CS`: the figures for the IC50 in assay [1] and in assay [2] were 0.123 nM and 10 nM, respectively.

As to `CC[C@@H](C)[C@H](NC[C@@H](NC[C@@H](N)CS)[C@H](C)CC)C(=O)N[C@H]1CCOC1=O`, the results for the MIC in assay [7] and in assay [6] were > 1000 µM and 1000 µM (≈ 403 µg/mL), respectively. Moreover, in assay [3], the CTE was >1000 µM. The same compound showed an IC50 in assay [4] of 100000 nM.

Take `CC[C@@H](C)[C@@H](CN[C@@H](Cc1ccccc1)C(=O)N[C@@H](CCO)C(=O)O)NC[C@@H](N)CS`: the results for the IC50 in assay [8] and in assay [2] were 26 nM and 10000 nM, respectively.

Take `CC[C@H](C)[C@H](NC[C@@H](NC[C@@H](N)CS)[C@@H](C)CC)C(=O)N[C@@H](CCO)C(=O)O`: the IC50 in assay [1] is 20 nM.

In the case of `CC[C@@H](C)[C@@H](CN(C)[C@@H](Cc1ccccc1)C(=O)N[C@@H](CCO)C(=O)O)NC[C@@H](N)CS`, the IC50 in assay [1] came out at 1600 nM.

The term IC50 denotes the concentration that gives 50% inhibition. One may read the MIC as the smallest concentration in the dilution series that meets the test's criterion for growth inhibition. A high value points to a less susceptible organism.
